Our source for the cytotoxicity values is ChEMBL document CHEMBL4513216, “Probing the Open Global Health Chemical Diversity Library for Multistage-Active Starting Points for Next-Generation Antimalarials” (ACS Infect Dis, 2020).

This data set in a line: Toxicity liver stage against HepG2, at 10uM. It counts as cell-based. Also noted: test concentration 10 uM, cell line HepG2-A16-CD81EGFP. Particulars: human, HepG2-A16-CD81EGFP cells; read-out: INHIBITION
Summed up: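 Uninfected HepG2-A16-CD81EGFP cells, 3 × 10^3 per well, 1536-well, plated on prespotted compound at 10 μM final, parasite-free screening media added to match infected plates; puromycin 10 μM positive, DMSO 0.5% negative; run in parallel with 48 h PbLuc assay at 37 °C, 5% CO2; viability by CellTiter-Glo luminescence, normalized to controls.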

Molecules are shown by their SMILES.

In the case of `Cc1cc(COC(=O)[C@@H]2Cc3ccccc3CN2S(C)(=O)=O)no1`, the cytotoxicity at 10 µM was -9.87%. Turning to `CC(C)(N)c1cn(C2CCN(c3ncccc3Cl)CC2)nn1`, the cytotoxicity at 10 µM is -48%.

On to `CCc1ncc2c(n1)CN(CC(=O)Nc1ccc(Cl)cn1)CC2`, for which the cytotoxicity at 10 µM came out at 1.47%. In the case of `COc1c(C(=O)NCc2cccnc2)nnn1Cc1ccccc1` it was 12.5%; in that of `O=C(CN1CCCC1)N1CCCC1c1nc(O)cc(-c2ccccn2)n1` (stereo not drawn), -10.7%; in that of `Cc1cc(C)cc(CNC(C)c2c(C)nn(C)c2C)c1` (stereo not drawn), 5.14%. In the case of `CN(C)CC1(O)CCN(S(=O)(=O)c2ccc(Cl)cc2)C1` (stereo not drawn) it was -13.9%; in that of `CC(C)c1nnc2sc(CC3CCS(=O)(=O)CC3)nn12`, 4.62%.

As for `Cc1cn(-c2ccccc2)nc1NS(=O)(=O)c1ccc(C(=O)O)cc1F`, the cytotoxicity at 10 µM is -2.59%.

Consider `Fc1cnc(N2CC3(CCN(Cc4ccsc4)C3)C2)nc1`, for which the cytotoxicity at 10 µM was -84.4%. As to `O=c1ccc(-c2cccs2)nn1CN1CCCCCC1`, the cytotoxicity at 10 µM was -5.51%. As to `O=C(CCCNC(=O)Nc1ccc(F)cc1)Nc1cn[nH]c1`, the cytotoxicity at 10 µM worked out at 9.37%.

On to `Cc1ccc(CNC(=O)CCC(=O)NCCC(C)C)o1`, for which the cytotoxicity at 10 µM was -9.74%. In the case of `CCc1nnsc1C(=O)N(C)Cc1nnc2n1CCC2` it was -0.862%. In the case of `CC(C)Cn1cc(NC(=O)N2CCCC2)cn1` it was -5.28%.

Turning to `O=C(c1ccccc1)N1CCC[C@]2(C[C@@H](OCc3ccccn3)CO2)C1`, the cytotoxicity at 10 µM was -67.5%.

As for `c1cnc(-c2cnc(N3CCSCC3)nc2C2CC2)cn1`, the cytotoxicity at 10 µM stood at 17.3%. Then `CC(=O)Nc1nc(C(=O)N2CCCC(n3ccnc3)C2)cs1` (stereo not drawn), with -3.44%.

Turning to `O=C(c1coc(CN2CCN(c3ccccc3F)CC2)n1)N1CC=CC1`, the cytotoxicity at 10 µM was -3.06%. `CCOCC(=O)NCc1cc(C2CC2)n(C2CCCC2)n1`: the cytotoxicity at 10 µM is -0.165%. Then `CCOc1ccc(NC(C)c2nnnn2-c2ccccc2)cc1CO` (stereo not drawn), with -5%; and `COCC(=O)N1CCc2ncc(Cn3cncn3)n2CC1`, with -81%.

Regarding `CCc1ccc(C2CCCN2C(=O)CNC(=O)CCC(C)C)o1` (stereo not drawn), the cytotoxicity at 10 µM was -10.2%. In the case of `Cc1nn(C)c2c(=O)n(Cc3ccc(F)cc3)nnc12` it was 3.41%; in that of `CCC[C@H]1CN(CCS(C)(=O)=O)C[C@@H]1NC(=O)Cn1cc(C)cn1`, 2.72%.

Consider `CCc1nc(C2CCCN2C(=O)c2ccc3c(c2)nnn3C)no1` (stereo not drawn), for which the cytotoxicity at 10 µM was -4.35%.

As for `CC(=O)Nc1nc(CN2CCCC2c2cnn(C)c2)cs1` (stereo not drawn), the cytotoxicity at 10 µM is -11.8%. Then `CC(C1CCN(Cc2ccc(OC(F)F)cc2)CC1)N1CCOCC1` (stereo not drawn), with -2.38%; and `CCn1c(CN2CCC(O)(C(=O)OC)CC2)nc2c(F)cccc21`, with -9.73%; and `Cc1ccc(S(=O)(=O)NC[C@H]2OC[C@@H](NCc3ccccc3)[C@@H]2O)cc1`, with -1.73%. Then `NC(=O)C1(Cc2ccc(-c3ccccc3)cc2)CCNC1` (stereo not drawn), with 11.5%. Take `CCS(=O)(=O)Nc1ccc(C(=O)NCCCN2CCCC2)cc1`: the cytotoxicity at 10 µM was determined as 1.83%. Then `Cc1cc(CN(C)C(=O)CN2CC3(CCNCC3)OC2=O)no1`, with 3.19%. In the case of `CCOCC(O)CNc1cncc(Br)c1` (stereo not drawn) it was 4.21%; in that of `CN(C)[C@@H]1CCN(C(=O)Cc2cccs2)[C@H]1Cc1cnn(C)c1`, -72.2%; in that of `CCC(=O)c1ccc(OCC(=O)N2CCNCC2C(=O)NC2CC2)cc1` (stereo not drawn), -3.28%.

As for `NC1(c2nc(C(F)(F)F)cc(=O)[nH]2)CCCC1`, the cytotoxicity at 10 µM amounted to 19.1%. In the case of `CCc1nc(CN(C)C(=O)NC(C)c2cccc(NC(C)=O)c2)cs1` (stereo not drawn), the cytotoxicity at 10 µM was -4.85%. In the case of `O=C(CN1CCN(c2ccnc3c(F)ccc(F)c23)CC1)N1CCCC1` it was 17.4%; in that of `NCC1CCC(C(NC(=O)C2CC2)c2ccccn2)CC1` (stereo not drawn), -12.6%. `N[C@H]1CN(CCCOc2ccccc2)C[C@@H]1C1CC1`: the cytotoxicity at 10 µM came to 0.147%. In the case of `O=C(NCCCNc1ccc(C(F)(F)F)cn1)c1ccc(F)cc1` it was -8.72%; in that of `CN1C[C@H]2CN(C(=O)c3ccc4c(c3)OCO4)CCN2C1=O`, -0.434%; in that of `CN1CCN(Cc2ccccc2CNC(=O)c2ccc(Cl)cc2F)CC1`, 15.5%.

Consider `O=C(Nc1cccc(OCc2ccc(F)cc2)c1)C1COCCO1` (stereo not drawn), for which the cytotoxicity at 10 µM came to 1.18%. On to `O=C1CN(C(=O)C2CCC3(CC2)CNC(=O)c2ccccc2O3)CCN1` (stereo not drawn), for which the cytotoxicity at 10 µM was -11.6%. As to `CN1CCOC(CNC(=O)CCCOc2cccc(F)c2)C1` (stereo not drawn), the cytotoxicity at 10 µM was -5.1%.

As for `CC(C(=O)NCc1ccnc(N(C)C)c1)n1cncn1` (stereo not drawn), the cytotoxicity at 10 µM is -9.7%. Then `Cc1ccc(=O)n(Cc2nc(C(C)OCC(C)C)no2)n1` (stereo not drawn), with -3.21%.

With `NC(=O)N1CCCC(C(=O)NCCOc2ccc(F)cc2F)C1` (stereo not drawn), the cytotoxicity at 10 µM is 3.26%. Consider `CC(=O)Nc1nc(C(=O)NC(C)c2ccc(F)c(F)c2)cs1` (stereo not drawn), for which the cytotoxicity at 10 µM was -5.39%.

Consider `CS(=O)(=O)c1cncnc1C1CCCN(C(=O)Cc2ccccc2F)C1` (stereo not drawn), for which the cytotoxicity at 10 µM was found to be 2.72%. Then `O=C(CCC(=O)N1CCc2[nH]c3ccccc3c2C1)NCc1ccco1`, with 3.59%. Then `Cc1ncc2c(n1)CN(CC(=O)Nc1c(C)nn(C)c1C)CC2`, with -11.1%; and `CC(=O)N1CCN(c2cc(N3CCOCC3)cnn2)CC1`, with -7.09%; and `Cc1ccc(O)c(CN2CCc3nc(-c4cccnc4)nc(O)c3C2)c1`, with 5.19%. Then `Cc1nn(C)c(N2CCOCC2)c1CNC1CCCCNC1=O` (stereo not drawn), with 5.84%; and `CCC1C(=O)NCCN1c1nccc(C)n1` (stereo not drawn), with 0.889%.

`CC1(C)CN(C(=O)CCc2nc(-c3ccncc3)no2)CCO1`: the cytotoxicity at 10 µM is -3.16%. As for `Cn1cc(CN2CCCC(CCc3ccc(F)cc3)C2)cn1` (stereo not drawn), the cytotoxicity at 10 µM is -12.6%. Consider `COCCN1C(=O)C[C@H]2[C@H]1CCN2Cc1ccccc1`, for which the cytotoxicity at 10 µM is -71.5%. Then `COc1cc(C)nc(N2CCN(C(=O)COCC(F)(F)F)CC2)n1`, with -9.62%; and `CC(C)NC(=O)N1CCc2onc(C(=O)NCCN(C)C)c2C1`, with 0.0529%. Take `Fc1cnc(N2C[C@H]3CCC[C@@]3(COc3ccccn3)C2)nc1`: the cytotoxicity at 10 µM was determined as 15.6%. Turning to `CCC(O)CN1CCN(C(=O)Cc2ccccc2Cl)CC1` (stereo not drawn), the cytotoxicity at 10 µM is -7.98%. In the case of `COCCNC(=O)[C@]12COC[C@H]1CN(C1CCOCC1)C2` it was -109%; in that of `Cc1n[nH]cc1CNCC1(c2cccc(F)c2)CCOCC1`, 6.48%.

As to `Cc1ccc(C(C)(O)CNC(=O)c2sccc2Br)o1` (stereo not drawn), the cytotoxicity at 10 µM is 4.77%.

Turning to `Cc1nn(C)c(Cl)c1C1CCCN1Cc1ccc(C(N)=O)cc1` (stereo not drawn), the cytotoxicity at 10 µM is -3.69%. Then `O=C(CCOc1cccc(Cl)c1)N1CCN(c2cnccn2)CC1`, with -0.284%; and `CC(C)CCN1CCN(Cc2nc(C(C)C)no2)CC1`, with -6.71%. Then `c1cc2n(n1)CC(CNCc1ccc(OC3CCCC3)nc1)CN2` (stereo not drawn), with -5.17%.

For `CC(C)(N)CN1CCC(c2nnc(CN3CCCC3)n2C2CC2)CC1`, the cytotoxicity at 10 µM turned out to be 19.2%.

For `CCOCc1cccc(NC(=O)C2COCCO2)c1` (stereo not drawn), the cytotoxicity at 10 µM was found to be 3.96%. In the case of `O=S(=O)(Cc1ccccc1)c1nnc(N2CCOCC2)s1` it was -4.65%; in that of `COCCCNC(=O)CCn1ncc2c(Cl)cccc21`, 7.72%; in that of `COCC1CCN(C(=O)c2cccc(S(=O)(=O)NC3CCCC3)c2)C1` (stereo not drawn), 10.8%. Regarding `CN1CCOC(C(=O)Nc2ccc3[nH]nnc3c2)C1` (stereo not drawn), the cytotoxicity at 10 µM is 6.77%. In the case of `CCC(Nc1cccc(Oc2ccccn2)c1)C(N)=O` (stereo not drawn) it was 9.55%; in that of `OC1(CNCCCN2CCc3ccccc32)CCNC1` (stereo not drawn), 11.5%. As for `Cc1cc(CN(C2CC2)C(C)C(C)C)no1` (stereo not drawn), the cytotoxicity at 10 µM worked out at 0.519%. On to `Cn1cnc2c1CCN(Cc1nc(-c3ccsc3)no1)C2`, for which the cytotoxicity at 10 µM is -3.29%. In the case of `Cn1ccnc1C1CCN(S(=O)(=O)c2ccc3c(c2)OCCO3)CC1` it was -13.5%.

With `O=C(Cc1cccs1)N1CCc2nnc(COc3cncnc3)n2CC1`, the cytotoxicity at 10 µM is 8.61%.

For `Cc1cc2cc(C(=O)N[C@@H]3CC[C@@H](N4CCCC4)[C@@H]3O)ccc2o1`, the cytotoxicity at 10 µM is -4.72%. In the case of `Cc1ccc(CNc2ccccc2SCCC(N)=O)s1` it was 10.6%; in that of `Cc1cnn(CC2CN(Cc3nnc(-c4ccccc4)o3)CCO2)c1` (stereo not drawn), -6.61%. Then `Cc1noc(C2CCN(C(C)c3nc(C4CC4)no3)CC2)n1` (stereo not drawn), with 7.57%; and `COc1ccc(OCCN(C)CCCn2cnc3c(N)ncnc32)cc1`, with 1.12%; and `O=S1(=O)[C@@H](c2ccccc2)[C@H](CO)CN1C1CC1`, with -4.83%. As to `Cc1cccc(CN2CCCn3c(nnc3CN3CCCC3=O)C2)n1`, the cytotoxicity at 10 µM came out at 2.14%.

As for `Cc1cnn(CCNCC(=O)NCCOc2ccc(F)cc2)c1`, the cytotoxicity at 10 µM is -4.45%. Then `CCc1nc2n(n1)CC(NCc1nc3ccccc3o1)CC2` (stereo not drawn), with 12.4%.

As for `O=C(c1ccnc(C2CCNCC2)c1)N1CCCOCC1`, the cytotoxicity at 10 µM was -3.64%. `O=C(Nc1cccnc1N1CCSCC1)c1ccc2c(c1)CCC2`: the cytotoxicity at 10 µM was -2.03%.

As for `c1ncn(CC2CCCCN2Cc2cn3ccsc3n2)n1` (stereo not drawn), the cytotoxicity at 10 µM is -13.9%. Then `c1cnc(N2CCC3(COCCN(CC4CCOCC4)C3)C2)nc1` (stereo not drawn), with -1.56%.

Take `CN(C)C(=O)C1(C)CN(Cc2cn(C)c3ccccc23)CCO1` (stereo not drawn): the cytotoxicity at 10 µM is 1.78%.
